# According to PubChem BioAssay AID2097 (Broad Institute, 2009):
# The campaign covered roughly 300,000 compounds. About 120 (0.04%) were called active. The list comes from a sample in which actives are over-represented; it also holds similar structures and randomly drawn compounds. Unmarked numbers belong to inactive results.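 Rule for the calls: active = more than half of replicate wells score below -50%, meaning over 50% inhibition versus plate controls; inconclusive = some replicates but at most half score below -50%; inactive = no replicate scores below -50%.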
# Target: Glycogen synthase kinase-3 beta (Homo sapiens) (UniProt P49841)
# Sequence (P49841 whole entry, looked up): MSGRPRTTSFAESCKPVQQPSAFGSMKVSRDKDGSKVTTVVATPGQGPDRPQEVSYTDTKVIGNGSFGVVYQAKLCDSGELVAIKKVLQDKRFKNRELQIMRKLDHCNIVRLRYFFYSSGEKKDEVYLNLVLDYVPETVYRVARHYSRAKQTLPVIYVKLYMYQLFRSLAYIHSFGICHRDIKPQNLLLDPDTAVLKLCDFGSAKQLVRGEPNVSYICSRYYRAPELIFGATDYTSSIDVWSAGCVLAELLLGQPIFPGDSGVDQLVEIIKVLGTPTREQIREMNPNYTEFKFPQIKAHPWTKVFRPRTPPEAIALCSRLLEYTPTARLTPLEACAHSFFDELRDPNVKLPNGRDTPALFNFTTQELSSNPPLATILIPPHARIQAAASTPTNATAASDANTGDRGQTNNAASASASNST
# Assay: blockers of GSK3B enzyme activity – biochemical, cell-free homogeneous, HTS, primary screen (AID 2097);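 note: 0% = median DMSO wells and -100% = median GW8510 positive control wells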
# Settings: GST-GSK3beta kinase, ADP-Glo luminescence, 60 min; at 10 µM; stronger effect = lower value
# Procedure, shortened: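 Assay system: GST-tagged human GSK3beta kinase, cell-free; Input: 1.6 ng GSK3beta; Medium: Tris/MgCl2 kinase buffer; Timing: 60 min enzyme reaction, room temperature; Signal: ADP-Glo luminescence quantifying ADP generated by kinase; Evaluation: score relative to plate controls; Benchmarks: DMSO neutral wells and GW8510 at 20 µM as positive.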
row,SMILES,activity score (negative = inhibition)
1,CCS(=O)(=O)c1ccc(-c2cccc(NC(=O)c3ccc(Br)o3)c2)nn1,2.73%
2,CC(=O)Nc1cccc(C(=O)OCC(=O)c2ccc3c(c2)OCO3)c1,0.7%
3,COc1cc(CN2CCC(n3nccc3NC(=O)CCCc3ccccc3)CC2)ccc1O,1.56%
4,O=c1c2c(ncn1Cc1ccccc1)nc1n2CCC1,-1.79%
5,CN1C2CCC1/C(=C\c1ccccc1Cl)C(=O)/C2=C\c1ccccc1Cl,0.435%
6,O=C(CCN1C(=O)C2C3C=CC(C3)C2C1=O)Oc1ccc2ccccc2c1 (stereo not given),1.85%
7,CCc1nn(CCCC(=O)Nc2ccc(C)cc2C)c(=O)c2cc3occc3n12,2.31%
8,C=CCc1cccc(/C=N/NC(=O)COc2ccc(-n3cnnn3)cc2)c1O,-4.1%
9,CC(=O)C1=C(C)NC(C)=C(C(C)=O)C1c1cn(-c2ccccc2)nc1-c1cccs1,-1.7%
10,O=C1C(=O)N(CCCN2CCOCC2)C(c2ccc([N+](=O)[O-])cc2)/C1=C(\O)c1ccc2c(c1)OCCO2 (stereo not given),1.45%
11,CCCCC(NC(=O)c1cccc(Br)c1)C(=O)O (stereo not given),-0.419%
12,Cc1ccc(C2SCC(=O)N2c2ccccc2)cc1 (stereo not given),-1.18%
13,Cc1cc(C)n2nc(C(=O)N(C)C(c3ccccc3)c3ccccc3)nc2n1,-1.04%
14,Cc1c(C(=O)NCCN(C)C)oc2ccc(S(=O)(=O)N3CCCC3)cc12,-4.78%
15,COC(C[C@H](O)CC(=O)[C@@H](C)OCc1ccccc1)OC,-8.84%
16,COc1ccccc1CNC(=O)C1CCN(S(=O)(=O)c2ccc3c(c2)OCCO3)CC1,-1.16%
17,CSC1=NC2(C)CCCCC2C12C=CC(=O)C=C2 (stereo not given),2.87%
18,COc1ccccc1N(C)C(=O)c1cc(S(=O)(=O)N2CCc3ccccc32)cn1C,0.131%
19,COC(=O)c1ccc2c(C(C)(C)O)c(C(C)(C)O)[nH]c2c1,0.923%
20,COc1ccc([N+](=O)[O-])cc1NC(=O)COC(=O)/C=C/c1ccco1,1.89%
21,O=C1NC(Nc2nc3ccccc3s2)(C(F)(F)F)C(=O)N1C1CCCCC1 (stereo not given),-3.19%
22,CN(Cc1ccccc1)CC(O)COc1ccc(CNCc2cc3ccccc3s2)cc1 (stereo not given),2.68%
23,Cn1c(=O)[nH]c(=O)c2c1nc(N1CCN(C(c3ccccc3)c3ccccc3)CC1)n2CCO,-22.6%

row,SMILES,activity score (negative = inhibition)
1,C[C@H](NC(=O)[C@@H]1Cc2ccccc2CN1C(=O)OC(C)(C)C)C(=O)NC1CCCC1,0.0958%
2,COC(=O)C1=NNC2(c3ccc(C)cc3)C(=O)N(c3cccc(C)c3C)C(=O)C12 (stereo not given),1.69%
3,C=CCN1CCN(C(=O)CCCc2ccccc2)CC1,3.12%
4,C[C@H](NC(=O)c1ccccc1Cl)C(=O)OCCOc1cccc(Cl)c1,-1.48%
5,O=C1CCN(CCc2ccccc2)CCN1CCOc1ccccc1,3.91%
6,O=C(NCc1cccnc1)c1cc(S(=O)(=O)N2CCOCC2)c(Cl)cc1Cl,-0.415%
7,COc1ccc(Cl)cc1NC(=O)CN(C)C(=O)CCCc1c[nH]c2ccccc12,-0.853%
8,CCN(C(=O)C1CCCN(c2nc(-c3ccc(OC)cc3)no2)C1)c1ccc(OC)cc1 (stereo not given),-3.3%
9,C=CCn1cc(C(=O)NCc2ccc(Cl)cc2)c(=O)c2cc(S(=O)(=O)N(CC)CC)ccc21,4.27%
10,COc1cccc(CCNC(=O)COc2cccc3c2OC(C)(C)C3)c1,1.98%
11,COc1cc(C(=O)NCc2nnc(SCC(=O)Nc3nc4ccc(C)cc4s3)o2)cc(OC)c1OC,-2.02%
12,COc1cc(/C=N\Nc2ccc([N+](=O)[O-])cn2)ccc1OCC(=O)O,-70.1% (active)
13,O=C(NCc1ccco1)/C(=C\c1cccc([N+](=O)[O-])c1)NC(=O)c1ccco1,-2.64%
14,COc1ccccc1N1CCC(N2CCN(CC(C)(C)C)C(CCO)C2)CC1 (stereo not given),-1.04%
15,COc1ccc(OC)c(-c2csc(NC(=O)C3=NNC(=O)CC3)n2)c1,-0.495%
16,CCOC(=O)C1=C(CC)Nc2ccccc2N=C1NC(=O)c1cccc(S(=O)(=O)N2CCCC2)c1,3.96%
17,CCC1(c2ccccc2)NC(=O)N(CC(=O)Nc2ccccc2C(=O)NC2CCCC2)C1=O (stereo not given),1.66%
18,COC(=O)c1ccc(CNC(=O)C2CCC(=O)N(Cc3cccc(F)c3)C2)cc1 (stereo not given),-6.3%
19,COc1ccc(C(=O)Oc2ccc(-c3nnco3)cc2)cc1S(=O)(=O)N1CCOCC1,2.99%
20,CCOC(=O)C[C@H]1c2ccc(C(F)(F)F)cc2S(=O)(=O)N1c1ccccc1,3.21%
21,COc1ccc(-n2nc(C(=O)NCC(=O)N3CCCCCC3)c3ccccc3c2=O)cc1Cl,-0.439%
22,COC(=O)[C@@H]1C[C@@]2(O)[C@H](O)[C@H](O)[C@H](O)C[C@H]2N1Cc1ccc(C)s1,2.63%
23,Cc1ccn2c(=O)c(NC(=O)c3cccc4ccccc34)c(C)nc2c1,-0.598%

row,SMILES,activity score (negative = inhibition)
1,CN(CCC1CCOCC1)C(=O)CC1C(=O)NCCN1Cc1cccc(F)c1 (stereo not given),-0.992%
2,Cc1ccc(C(=O)Nc2nc3ccc(Cl)cc3s2)o1,-1.18%
3,CCc1nnc(NC(=O)CSCc2cc(=O)n3cc(C)sc3n2)s1,1.76%
4,CCc1noc(C)c1C(=O)N1CCCSC1=Nc1ccccc1OC,3.72%
5,COc1nc(Oc2ccc(=O)n(C)n2)nc(N(C)C)n1,0.382%
6,C=C(C)C(=O)O[C@H]1C/C(C)=C\C(=O)/C=C(\C)[C@H](O)[C@@H]2OC(=O)C(=C)[C@@H]21,2.58%
7,COc1ccc2ccccc2c1CNCc1ccccn1,-4.15%
8,O=C(CCCN1C(=O)CSc2ncccc21)N1CCN(c2cccc(C(F)(F)F)c2)CC1,-4.32%
9,Cc1ccc(OCCNC(=O)CNC(=O)c2ccc(C)c(C)c2)cc1,-1.65%
10,COc1ccc(NC(=O)CCC(=O)N2CCN(S(=O)(=O)c3ccc(C)cc3)CC2)c(OC)c1,-0.163%
11,O=C(Nc1cccc(Cl)c1)Nc1ccccc1NS(=O)(=O)c1cccs1,1.54%
12,OCCCNc1nc(-c2ccccc2)c2cc(Cl)ccc2n1,0.00658%
13,O=C(C1CC1)N1N=C2CCCCC2C1(O)C(F)(F)F (stereo not given),-1.66%
14,CC(C)n1cnc2c(Nc3cccc(Cl)c3)nc(N(CCO)CCCO)nc21,-11.5%
15,COc1ccc(C)cc1Nc1n[n+](-c2ccccc2)c(-c2cccc(Cl)c2Cl)s1,1.38%
16,COCCn1c(C)cc(C(=O)CSc2nc3ccccc3c(=O)n2C(C)COC)c1C (stereo not given),-2.4%
17,CC(C)(C)NC(=O)CN(C(=O)c1csnn1)c1ccccc1-c1ccccc1,-0.766%
18,CN(CC(=O)Nc1ccccc1Cl)C(=O)c1ccccc1SCC(=O)N1CCCC1,-1.62%
19,CCCc1ccc(OCC(O)CN2CCN(C(=O)OCC)CC2)cc1 (stereo not given),4.1%
20,Cc1ccc(OCC(=O)Nc2ccc(C(=O)O)cc2NC(=O)COc2ccc(C)c(C)c2)cc1C,2.29%
21,CC(C)(C)NC(=O)CSC(=Nc1ccccc1F)NC#N,0.51%
22,O=C(N/N=C/c1cccc(O)c1)c1cc2c(ccc3ccccc32)o1,-3.92%
23,Nc1nc(CC(=O)CSc2ccc(Cl)cc2)nc(Nc2ccc(F)cc2)n1,0.55%

row,SMILES,activity score (negative = inhibition)
1,Cc1cc(C)c(OCCN2CC(C)OC(C)C2)c(Br)c1 (stereo not given),-2.1%
2,CC(=O)N1CCN(S(=O)(=O)c2cccc(C(=O)NC3CCC(C)CC3)c2)CC1 (stereo not given),-4.6%
3,CSCCNCc1cn(-c2ccc(F)cc2F)nc1-c1ccccc1C,6.14%
4,CNC(=O)NC(=O)C(OC(=O)c1cccc(S(=O)(=O)N2CCCCC2)c1)c1ccccc1 (stereo not given),1.44%
5,Nc1nonc1-n1nnc(C(=O)N/N=C\c2ccncc2)c1CN1CCCCC1,-94.2% (active)
6,Cc1c(CCC(=O)N[C@@H](CC(C)C)C(=O)O)c(=O)oc2c(C)c3oc4c(c3cc12)CCCC4,-23.5%
7,COc1ccccc1-n1c(=S)[nH]c2c(sc(=S)n2-c2ccc(C)cc2C)c1=O,-0.962%
8,NC(=O)C[n+]1cccc(C(N)=O)c1,2.13%
9,O=C1COc2ccc(C(=O)COC(=O)C3CC(O)CN3S(=O)(=O)c3ccc(Cl)cc3)cc2N1 (stereo not given),1.53%
10,CC(C)Cc1ccc(C(C)C(=N)N)cc1 (stereo not given),-0.885%
11,CC(C)Nc1nnc(SC(C)C(=O)N(C)C2CCCCC2)s1 (stereo not given),-10.4%
12,COC(=O)/C(=C\Nc1ccccc1)NC(=O)c1ccc(Cl)cc1Cl,1.73%
13,CC(CCc1ccccc1)NCC(O)c1cccc([N+](=O)[O-])c1 (stereo not given),0.339%
14,CCN(CC(=O)N1CCCC1)S(=O)(=O)c1ccc(F)cc1,-0.618%
15,O=C(Nc1ccccc1)Nc1nnc(COc2ccccc2F)s1,0.847%
16,CC1(C)Cc2ccccc2/C(=C/C(=O)c2ccccc2)N1,-1.05%
17,C1=C(N2CCOCC2)/C(=C/c2nc3ccccc3[nH]2)CC1,-1.13%
18,CC(C)(C)c1ccc(C(=O)NNC(=O)Cc2ccccc2)cc1,-1.05%
19,CN1CCN(/N=C/c2ccc(-c3ccc([N+](=O)[O-])cc3)o2)CC1,-0.646%
20,COc1ccc(C2OCC3(CO2)SC(=O)NC3=O)cc1OC (stereo not given),-1.61%
21,CN1CCN(/N=C2/C(=O)Nc3ccc([N+](=O)[O-])cc32)CC1,-63.8% (active)
